# Measurements published in PubChem BioAssay.
# Unmarked numbers belong to inactive results. Records with an inconclusive call do not appear. Active and inactive are the calls of the source.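 Rule for the calls, unless noted: active = inhibition over a set limit, the all-compound mean plus 3 SD, in both replicate runs; inconclusive = over that limit in just one replicate run; inactive = at or under that limit in both runs.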
# Tests used:
# [1] = OD615 S. cerevisiae growth inhibition, permissive medium, pilot counter-assay, permissive growth control for S. cerevisiae lifespan shortening project (AID 705;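 active = growth inhibition above 25% in both replicates, a cutoff set 3 SD above the mean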); conditions: OD615, 24 h, at 10 µM, hits give high values
# In short: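 Material: engineered DeaD yeast; compound dosing: one dose 10 µM, DMSO 0.25% final; measure: yeast growth inhibition indicated by reduced 24 h OD615; detection: OD615 turbidity read; incubation: cells pre-grown 4 h, then 24 h compound exposure, 30 °C humidified; medium: permissive synthetic complete medium with raffinose and galactose carbon sources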
# [2] = Restrictive medium S. cerevisiae growth inhibition, OD615, pilot screen of yeast lifespan reduction project, restrictive growth control (AID 706;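 active = growth inhibition above a set limit, 3 SD over mean compound inhibition, in both replicates, cut at about 43% in these data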;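 note: modified DeaD lifespan yeast strain shifted to restrictive glucose medium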); conditions: OD615, 48 h, at 10 µM, hits give high values
# In short: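 material = engineered S. cerevisiae DeaD strain | medium = glucose-based CSMM-D restrictive medium | times = 4 h pre-incubation, 48 h exposure at 30 °C | technique = OD615 absorbance reading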
# [3] = viability gain of MRP-1-high H69AR cells under doxorubicin, pilot screen, MRP-1 activator project, CellTiter-Glo, duplicate (AID 807;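 active = viability increase at or above a cutoff of the median across tested compounds plus 3 SD, cut at about 8.5% in these data, passing the limit was not always enough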;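 note: compound pretreatment 18-22 h then 72 h combined with doxorubicin; 0% = doxorubicin alone and 100% = vehicle without doxorubicin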); conditions: H69AR viability with doxorubicin, CellTiter-Glo luminescence; at 10 µM; hits give high values
# [4] = growth suppression of beta-catenin knockout HCT116, pilot screen, human colon tumor cells (AID 823;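 active = cell viability at or below a set limit in both duplicate runs, the limit being the all-compound median minus 4 SD, cut at about 23% in these data, passing the limit was not always enough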;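 note: 0% = wells killed by 20 µM Hyamine and 100% = untreated DMSO cell wells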); conditions: CellTiter-Glo, 60 h, at 10 µM, hits give low values
# [5] = growth suppression of PTEN-deleted HCT116, pilot screen, cell-based, HCT116 clonal line, CellTiter-Glo (AID 824;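 active = viability at or below 27.92% in each of two runs, the all-compound median minus 4 SD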;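 note: 0% = 20 µM Hyamine control and 100% = vehicle cell control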); conditions: 60 h, at 10 µM, hits give low values
# [6] = inhibitors of the yeast RAM network, pilot screen, dse1pr::URA3 reporter, 5-FOA selection (AID 869);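 note: 0% = DMSO wells with no growth and 100% = 10 µM 1-NA-PP1 with full growth; RAM network block rescues cells from 5-FOA so hits raise OD615 growth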; conditions: S. cerevisiae dse1pr::URA3 5-FOA growth, OD615, 2 d; at 10 µM; hits give high values; strain carries analog-sensitive mutant Cbk1 kinase
# [7] = RAM signaling pathway blockade in yeast – S. cerevisiae, Pdr1DBD-CYC8 efflux-inhibited sensitized strain, primary screen (AID 1298;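 active = RAM network inhibition above 8.4% in each of two replicates, 3 SD over the compound average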;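 note: 0% = DMSO untreated cells without growth and 100% = 10 µM 1-NA-PP1 full growth; higher means more yeast growth rescued from 5-FOA killing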); conditions: S. cerevisiae cbk1-as DSE1-URA3 strain, 5-FOA growth OD615, 2 d; at 50 µM; hits give high values
Compound,growth inhibition [1] [%],growth inhibition [2],viability increase [3] [%],viability [4] [%],viability [5] [%],inhibition [6] [%],RAM network inhibition [7] [%]
CCCCn1c(CN2CCOCC2)nc2c1c(=O)n(C)c(=O)n2C,-1.51,-7.03%,-1.72,93.8,89.6,0.375,2.4
O=C(Nc1ccc2c(c1)OCO2)C(c1ccccc1)N1CCCCC1 (stereo unspecified),-3.12,0.37%,-1.69,80.6,93.2,1.16,2.51
CN(c1ccccc1)S(=O)(=O)c1cccc(C(=O)N2CCN(c3ccccn3)CC2)c1,2.2,4.43%,-0.97,81,86.1,-0.145,-1.92
CCOC(=O)N1CCC(NC(=O)C2CCCCN2S(=O)(=O)c2ccc(F)cc2)CC1 (stereo unspecified),-12.5,-1.21%,-3.71,94,89.6,0.405,-0.16
CCOC(=O)Nc1ccc2c(c1)N(C(=O)N(CC)CC)c1ccccc1CC2,-8.36,-26.2%,-3.07,71.6,71.3,2.9,2.11
Cn1c(C(=O)NCc2ccccn2)cc2c(=O)n(C)c3ccccc3c21,-1.81,0.035%,-4.13,103,89.5,0.965,-0.15
Cc1ccc(NC(=O)CCNS(=O)(=O)c2cccc3nonc23)cc1,-4.17,-8.23%,-1.47,105,95.5,0.755,4.98
O=C(NCCCNCc1ccccc1)c1ccc(/C=N/O)nc1,-8.54,-12.5%,-1.94,93.2,97.9,1.73,3.09
CCc1ccccc1NC1c2ccccc2C(=O)N1c1cc(C)ccn1 (stereo unspecified),-12.1,-4.82%,-1.63,99.1,101,1.82,11.4
CCc1ccc(C2CC(c3ccc(C)cc3)Nc3nc(N)nn32)cc1 (stereo unspecified),-5.94,-9.54%,2.61,106,93.6,2.66,8.09
CCOc1ccccc1C1CC(c2ccccc2)Nc2nc(N)nn21 (stereo unspecified),-1.36,8.93%,-1.31,97.2,88.2,2.27,2.72
COc1ccc(C(=O)Nc2ccc3oc(-c4cccc(F)c4)nc3c2)cc1OC,-9.88,-5.71%,-2.46,95.1,90.3,3.53,3.33
CC(=O)Oc1c(Cl)c(N2CCOCC2)c(OC(C)=O)c2ccccc12,-22.8,-7.78%,-6.81,70.4,79,-0.75,2.47
CC1CCN(CC(C)OC(=O)c2ccc3c(c2)OCCO3)CC1 (stereo unspecified),-8.49,6.58%,-0.68,112,105,1.62,3.4
CC1CC(C)CN(C(=O)CSc2nnc(-c3ccc(F)cc3)o2)C1 (stereo unspecified),-2.08,5.43%,-0.28,94.5,99.8,0.645,2.78
C=CCn1c(NCc2cc(C)ccc2O)nc2ccccc21,-18.2,-17.9%,-2.74,82.8,70.6,-0.74,2.04
CCOC(=O)C1CCN(C(=O)C2CCN(S(=O)(=O)c3cccc4cccnc34)CC2)CC1,4.06,3.42%,-1.75,102,97.6,0.585,1.1
COc1ccccc1NC(=O)N1CCN(c2ccccn2)CC1,-12.1,-7.1%,0.85,103,104,2.67,4.32
Cc1cccc(C)c1NC(=O)C1(N(Cc2ccco2)C(=O)CC2NC(=O)NC2=O)CCCCC1 (stereo unspecified),-7.47,-10.5%,-2.27,92.7,93.9,1.23,0.68
Cc1ccc(CCN2CC(C(=O)NCc3cccnc3)CC2=O)cc1 (stereo unspecified),6,5.13%,-0.64,104,94.5,2.59,-0.99
COc1cccc(-n2c(=O)[nH]cc(C(=O)Nc3ccc(NC(C)=O)cc3)c2=O)c1,-13.3,4%,0.63,106,96.6,3.3,4.32
O=S(=O)(Nc1ccc(O)cc1)c1cccc2cccnc12,-1.12,-4.81%,-1.95,93.9,87,2.25,0.83
CCOc1ccc(C2NC(=O)c3n[nH]c(C)c32)cc1 (stereo unspecified),-3.56,8.35%,1.63,107,103,1.07,0.36
O=C1CC(c2nc3ccccc3[nH]2)CN1c1cccc(C(F)(F)F)c1 (stereo unspecified),-1.92,4.75%,6.49,86,76.5,1.1,-2.12

Compound,growth inhibition [1] [%],growth inhibition [2],viability increase [3] [%],viability [4] [%],viability [5] [%],inhibition [6] [%],RAM network inhibition [7] [%]
NC(=O)C1(N2CCCCC2)CCN(S(=O)(=O)c2cc(Cl)ccc2Cl)CC1,4.2,3.53%,0.74,98.7,91.1,1.56,6.42
COc1ccc(CNC(=O)c2cnn3c(C(F)F)cc(C)nc23)cc1OC,-6.09,9.23%,0.02,92.3,86.2,1.99,2.31
CC(C)NC(=O)c1cc2c(-c3ccc(Cl)cc3)nn(C)c2s1,-10.4,3.42%,-6.18,74.5,76.8,3.84,4.3
COC(=O)C(C)n1cnc2c(nnn2-c2cccc(Cl)c2)c1=O (stereo unspecified),-6.67,1.2%,2.08,110,99,0.05,6.76
COc1ccc(C2NC(=O)c3n[nH]c(C)c32)c(OC)c1 (stereo unspecified),-1.65,7.6%,-0.95,102,103,2.85,3.42
CNC(=O)CN1C(=O)c2ccccc2S1(=O)=O,-5.12,1.27%,-0.6,101,98.9,2.51,2.32
CCOC(=O)N1CCC(N2C(=O)c3ccccc3C2=O)CC1,-1.78,-3.71%,0.37,102,98.8,1.98,-0.31
O=C(c1ccncc1)N1CCN(C(=O)c2cccc3ccccc23)CC1,-14.8,-7.07%,-2.73,101,93.9,2.16,2.45
COc1ccc(-c2cn3c(C)c(C(=O)N4CCCc5ccccc54)sc3n2)cc1,0.505,24.2%,-3.31,64.9,65.6,0.565,3.08
Brc1cccc(-c2nnc3sc(CNCc4ccco4)cn23)c1,1.61,47.3% (active),-4.13,94.2,99.3,1.97,8.75
Cc1ccc2oc(=O)n(CCOc3ccccc3Cl)c2c1,2.37,0.755%,2.94,88.5,83.9,0.955,2.66
CSc1nnc(-c2ccco2)n1-c1ccccc1,-6.73,6.08%,-0.4,94.6,90,2.92,5.77
CC1CN(C(=O)Nc2ccc3snnc3c2)c2ccccc21 (stereo unspecified),-4.18,-6.81%,-2.57,82,75,2.52,4.27
CC1CCN(C(=O)CSc2ccc3nnc(-c4cccc(F)c4)n3n2)CC1,-0.835,-0.735%,-3.12,79.5,81.3,0.67,-1.03
COc1cc(S(=O)(=O)NCc2ccc3c(c2)OCO3)ccc1Cl,-10.5,-15.1%,-2.38,97.3,95.5,1.69,0.82
CC(=O)c1cccc(NC(=O)C2CCCN(S(=O)(=O)c3cccc4cccnc34)C2)c1 (stereo unspecified),-10.5,-5.17%,-2.34,83.5,73.7,2.18,4.5
CCOC(=O)c1ccc(N2C(=O)C3ON(c4ccccc4)C(c4ccco4)C3C2=O)cc1 (stereo unspecified),-17.9,5.19%,-4.17,102,93.4,1.73,4.07
CCCOc1ccccc1C1NC(=O)NC(C)=C1C(=O)OCCOC(C)C (stereo unspecified),-12.9,-13.2%,-2.17,89.5,91.4,0.325,5.61
O=C(Nc1nccs1)c1ccc(S(=O)(=O)N2CCCCC2)cc1,-9.01,-1.44%,0.89,94,90,1.73,5.88
CCCCN(C)Cc1c(C)[nH]c2ccc(OCC)cc2c1=O,-11.7,-20%,-0.94,93.6,97.9,1.4,4.04
O=C(c1cccc2c1-c1ccccc1/C2=N/O)N1CCCCC1,6.27,-0.58%,-3.72,88.5,92.3,0.91,4.23
Cc1ccc2c(c1)c1c(n2CC(O)CNC(CO)(CO)CO)CCCC1 (stereo unspecified),-2.98,-11.3%,-1.14,94.9,90.8,0.175,-0.57
O=C1CC(C(=O)N2CCN(c3ccc(F)cc3)CC2)CN1CCc1ccccc1 (stereo unspecified),-1.65,5.89%,-2.3,99.2,92.6,-0.23,1.03
CC1=C(C(=O)OCC2CCCO2)C(c2ccccc2)NC(=O)N1 (stereo unspecified),-9.26,-17.9%,-0.06,103,99.8,1.33,-0.93
